Data set [1] concerns Human immunodeficiency virus 1. The experiment in a line: Antiviral activity against Human immunodeficiency virus 1 isolate M2 expressing protease L10I, I13V, M46I, I50V, L63P, L76V mutant infected in human MT4 cells. In kind it is functional, organism-based. Conditions: Human immunodeficiency virus 1, isolate M2, MT4. In a few lines: (§1)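 Cell-based antiviral assay in MT4 cells infected with a multi-PI-resistant HIV-1 mutant carrying clinically observed primary protease mutations. EC50 determined, with all assays run in quadruplicate.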

The subject of data set [2] is Human immunodeficiency virus 1. The experiment in a line: Antiviral activity against Human immunodeficiency virus 1 isolate M1 expressing protease L10I, M46I, I64V, I84V, L90M, I93L mutant infected in human MT4 cells. In kind it is functional, organism-based. Conditions: Human immunodeficiency virus 1, isolate M1, MT4. A digest of the protocol:
as §1

A short description of data set [3]: Cytotoxicity against human MT4 cells. Format: cell-based.
For data set [4], the system named is Human immunodeficiency virus 1. The experiment in a line: Antiviral activity against Human immunodeficiency virus 1 3B expressing wild-type protease infected in human MT4 cells in presence of 50% human serum. In kind it is functional, organism-based. A digest of the protocol:
(§2)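 Cell-based antiviral assay in MT4 cells infected with wild-type HIV-1 IIIB, read as EC50. Run in quadruplicate. It was also repeated in the presence of 50% human serum as an indicator of plasma protein binding.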

Data set [5] has as its system Human immunodeficiency virus 1. In words: Antiviral activity against Human immunodeficiency virus 1 3B expressing wild-type protease infected in human MT4 cells. Format: functional, organism-based. A digest of the protocol:
as §2

Data set [6] concerns Human immunodeficiency virus 1. The experiment in a line: Antiviral activity against Human immunodeficiency virus 1 isolate M3 expressing protease L10I, K20R, M36I, G48V, I62V, A71V, V82A, I93L mutant infected in human MT4 cells. Format: functional, organism-based. Conditions: Human immunodeficiency virus 1, isolate M3, MT4.
The subject of data set [7] is Human immunodeficiency virus 1. The experiment in a line: Selectivity index, ratio of EC50 for Human immunodeficiency virus 1 isolate M2 expressing protease L10I, I13V, M46I, I50V, L63P, L76V mutant to EC50 for Human immunodeficiency virus 1 3B expressing wild-type protease. In kind it is functional. A digest of the protocol: (§3)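 Fold change is the EC50 against the multi-PI-resistant mutant divided by the EC50 against wild-type HIV-1 IIIB. Both EC50s come from cell-based assays in MT4 cells run in quadruplicate.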

For data set [8], the system named is Human immunodeficiency virus 1. The experiment in a line: Selectivity index, ratio of EC50 for Human immunodeficiency virus 1 isolate M1 expressing protease L10I, M46I, I64V, I84V, L90M, I93L mutant to EC50 for Human immunodeficiency virus 1 3B expressing wild-type protease. Format: functional. A digest of the protocol:
as §3

Data set [9] has as its system Human immunodeficiency virus 1. The experiment in a line: Selectivity index, ratio of EC50 for Human immunodeficiency virus 1 isolate M3 expressing protease L10I, K20R, M36I, G48V, I62V, A71V, V82A, I93L mutant to EC50 for Human immunodeficiency virus 1 3B expressing wild-type protease. Format: functional. A digest of the protocol: as §3
Data set [10] in a line: Selectivity index, ratio of CC50 for human MT4 cells to EC50 for Human immunodeficiency virus 1 3B. Format: toxicity, cell-based. A digest of the protocol:
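Selectivity index is calculated as CC50 divided by EC50 against HIV-1 IIIB in the cell-based assay.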

In another data set the target is Protease (Human immunodeficiency virus 1, UniProt Q9YQ12). The experiment in a line: Inhibition of Human immunodeficiency virus 1 3B protease.
Sequence of Protease (Q9YQ12 whole entry): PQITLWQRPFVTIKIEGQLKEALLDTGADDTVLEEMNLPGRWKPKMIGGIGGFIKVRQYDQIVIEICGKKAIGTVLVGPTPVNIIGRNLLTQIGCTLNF

Take `CC(C)CN(C[C@@H](O)[C@H](Cc1ccccc1)NC(=O)O[C@H]1CO[C@H]2OCC[C@H]21)S(=O)(=O)c1ccc(N)cc1`: the EC50 is 51 nM in [1]; 11.3 nM in data set [2]; 17.2 nM in data set [4]; 6.6 nM in [5]; 2.3 nM in data set [6]. For the same compound, the half-maximal cytotoxic concentration (CC50) in [3] was > 9800 nM.
For `CNc1nc2ccc(S(=O)(=O)N(CC(C)C)C[C@@H](O)[C@H](Cc3ccccc3)NC(=O)O[C@H]3CO[C@H]4OCC[C@H]43)cc2o1`, the “Ratio EC50” value in data set [7] turned out to be 1.4; in data set [8] it was 1.2; in data set [9], 0.4. Further, the 50% effective concentration (EC50) in data set [1] worked out at 3.2 nM; in data set [2], 2.7 nM; in data set [4], 8.3 nM; in [5], 2.3 nM; in data set [6], 0.9 nM. Moreover, the CC50 in data set [3] is > 9800 nM. Further, the selectivity ratio in [10] was > 2000.
For `CC(C)CN(C[C@@H](O)[C@H](Cc1ccccc1)NC(=O)O[C@H]1CO[C@H]2OC[C@H](OCc3ccccc3)[C@H]21)S(=O)(=O)c1ccc(N)cc1`, the “Ratio EC50” value was 12 in data set [7], 3.1 in data set [8] and 1.1 in data set [9]. The EC50 in data set [1] came out at 18 nM; in [2] it was 4.7 nM; in [4] it was 12.1 nM; in [5], 1.5 nM; in data set [6] it was 1.7 nM. The CC50 in [3] was > 9800 nM. Moreover, the selectivity ratio in data set [10] is > 2000. This compound gave an IC50 against Protease of 3.5 nM.
On to `CC(C)CN(C[C@@H](O)[C@H](Cc1ccccc1)NC(=O)O[C@H]1CO[C@H]2OC[C@H](Oc3ccccc3)[C@H]21)S(=O)(=O)c1ccc(N)cc1`, for which the “Ratio EC50” value in data set [7] is given as 28; in data set [8], 3.7; in data set [9], 0.7. The half-maximal effective concentration (EC50) was found to be 249 nM in data set [1]; 32.5 nM in data set [2]; 47.2 nM in data set [4]; 8.9 nM in data set [5]; 6.5 nM in data set [6]. Besides, the CC50 in [3] was > 9800 nM. Besides, the selectivity ratio in data set [10] was > 2000.
With `COCCO[C@H]1CO[C@@H]2OC[C@H](OC(=O)N[C@@H](Cc3ccccc3)[C@H](O)CN(CC(C)C)S(=O)(=O)c3ccc(N)cc3)[C@@H]21`, the “Ratio EC50” value in data set [7] was 4.6; in data set [8], 0.8; in data set [9], 0.4. The EC50 in data set [1] was found to be 71.4 nM; in data set [2] it was 11.9 nM; in data set [4], 37 nM; in data set [5], 15.5 nM; in [6] it was 6.8 nM. In [3], the CC50 was > 9800 nM. Moreover, the selectivity ratio in [10] is > 2000. The IC50 at Protease is 2.5 nM.
As for `CNc1nc2ccc(S(=O)(=O)N(CC(C)C)C[C@@H](O)[C@H](Cc3ccccc3)NC(=O)O[C@H]3CO[C@H]4OC[C@H](O)[C@H]43)cc2o1`, the results for the “Ratio EC50” value in [7], in data set [8] and in data set [9] were 0.8, 0.9 and 0.8, respectively. The EC50 is 108 nM in data set [1]; 125 nM in data set [2]; 446 nM in data set [4]; 138 nM in [5]; 104 nM in [6].
For the compound `CNc1nc2ccc(S(=O)(=O)N(CC(C)C)C[C@@H](O)[C@H](Cc3ccccc3)NC(=O)O[C@H]3CO[C@H]4OC[C@H](OCc5ccccc5)[C@H]43)cc2o1`, the “Ratio EC50” value in data set [7] was determined as 4.5; in data set [8], 2.2; in [9], 1.3. In addition, the EC50 in data set [1] came to 3.4 nM; in data set [2], 1.7 nM; in [4], 3.7 nM; in data set [5] it was 0.8 nM; in data set [6] it was 1 nM. Besides, in data set [3], the CC50 was > 9800 nM. The selectivity ratio in data set [10] is > 2000.
Consider `CNc1nc2ccc(S(=O)(=O)N(CC(C)C)C[C@@H](O)[C@H](Cc3ccccc3)NC(=O)O[C@H]3CO[C@H]4OC[C@H](OCc5ccccc5F)[C@H]43)cc2o1`, for which the “Ratio EC50” value in data set [7] turned out to be 3.1; in data set [8], 2; in [9], 1.3. For the same compound, the EC50 in data set [1] came out at 2.1 nM; in data set [2] it was 1.3 nM; in data set [4] it was 4 nM; in [5], 0.7 nM; in data set [6], 0.9 nM. In [3], the CC50 is > 9800 nM. Also, the selectivity ratio in [10] is > 2000.
Turning to `CNc1nc2ccc(S(=O)(=O)N(CC(C)C)C[C@@H](O)[C@H](Cc3ccccc3)NC(=O)O[C@H]3CO[C@H]4OC[C@H](OCc5cccc(F)c5)[C@H]43)cc2o1`, the entries for the “Ratio EC50” value in [7], in data set [8] and in data set [9] were 2.7, 1.2 and 1.3, respectively. Besides, the EC50 in data set [1] came out at 1.7 nM; in data set [2] it was 0.8 nM; in data set [4], 3.7 nM; in data set [5], 0.6 nM; in [6], 0.8 nM. Moreover, the CC50 in [3] was > 9800 nM. For the same compound, in data set [10], the selectivity ratio is > 2000.
Turning to `CNc1nc2ccc(S(=O)(=O)N(CC(C)C)C[C@@H](O)[C@H](Cc3ccccc3)NC(=O)O[C@H]3CO[C@H]4OC[C@H](OCc5ccc(F)cc5)[C@H]43)cc2o1`, the “Ratio EC50” value in data set [7] came out at 3.8; in data set [8], 1.8; in [9] it was 1.6. For the same compound, the EC50 in [1] amounted to 2.3 nM; in data set [2], 1.1 nM; in data set [4] it was 4 nM; in data set [5] it was 0.6 nM; in [6], 1 nM. For the same compound, in [3], the CC50 is > 9800 nM. The selectivity ratio in data set [10] is > 2000.
As for `CNc1nc2ccc(S(=O)(=O)N(CC(C)C)C[C@@H](O)[C@H](Cc3ccccc3)NC(=O)O[C@H]3CO[C@H]4OC[C@H](OCc5ccc(F)cc5F)[C@H]43)cc2o1`, the “Ratio EC50” value in data set [7] amounted to 4.1; in data set [8], 2; in data set [9] it was 1.3. In addition, the EC50 in data set [1] was 2.3 nM; in data set [2] it was 1.1 nM; in [4] it was 5.4 nM; in [5], 0.6 nM; in [6], 0.7 nM. In data set [3], the CC50 was > 9800 nM. The selectivity ratio in data set [10] was > 2000.
As to `CNc1nc2ccc(S(=O)(=O)N(CC(C)C)C[C@@H](O)[C@H](Cc3ccccc3)NC(=O)O[C@H]3CO[C@H]4OC[C@H](OCOC)[C@H]43)cc2o1`, the entries for the “Ratio EC50” value in data set [7], in [8] and in data set [9] were 2.4, 1.2 and 0.7, respectively. Besides, the EC50 in data set [1] came out at 11.2 nM; in [2], 5 nM; in data set [4], 7 nM; in data set [5] it was 3.4 nM; in [6], 1.9 nM. Besides, in data set [3], the CC50 is > 9800 nM. Besides, the selectivity ratio in data set [10] is > 2000.
For the compound `CNc1nc2ccc(S(=O)(=O)N(CC(C)C)C[C@@H](O)[C@H](Cc3ccccc3)NC(=O)O[C@H]3CO[C@H]4OC[C@H](OCSC)[C@H]43)cc2o1`, the “Ratio EC50” value is listed as 7.1 in [7], 3 in data set [8] and 1.7 in [9]. Further, the EC50 in [1] amounted to 9.3 nM; in data set [2] it was 3.9 nM; in data set [4], 6.7 nM; in data set [5], 1.3 nM; in data set [6], 2.2 nM. For the same compound, in data set [3], the CC50 is > 9800 nM. Moreover, the selectivity ratio in data set [10] is > 2000.
As to `COC(=O)N[C@H](C(=O)N[C@@H](Cc1ccccc1)[C@@H](O)CN(Cc1ccc(-c2ccccn2)cc1)NC(=O)[C@@H](NC(=O)OC)C(C)(C)C)C(C)(C)C` [ATAZANAVIR], the “Ratio EC50” value came out at 0.5 in data set [7], 8.4 in data set [8] and 8.8 in data set [9]. Besides, the EC50 in [1] was 3.2 nM; in [2], 58 nM; in [4], 13.3 nM; in data set [5], 6.9 nM; in data set [6] it was 60.5 nM. The CC50 in data set [3] is > 9800 nM. Also, the selectivity ratio in data set [10] is > 2000.
Take `Cc1cccc(C)c1OCC(=O)N[C@@H](Cc1ccccc1)[C@@H](O)C[C@H](Cc1ccccc1)NC(=O)[C@H](C(C)C)N1CCCNC1=O` [LOPINAVIR]: the EC50 is 307 nM in data set [1], 115 nM in data set [2], 63.2 nM in data set [4] and 13.9 nM in data set [5]. Besides, the CC50 in data set [3] is > 9800 nM.

Source of the values: ChEMBL document CHEMBL2040835, “Disubstituted Bis-THF Moieties as New P2 Ligands in Nonpeptidal HIV-1 Protease Inhibitors” (ACS Med Chem Lett, 2011).
